Activity calls are given as the source filed them. The rule behind the calls is not given here.

Drawing on ChEMBL document CHEMBL1154352, “Toll-like receptor 7 selective synthetic oligoribonucleotide agonists: synthesis and structure-activity relationship studies” (J Med Chem, 2009), this text covers Activity, IFN-alpha and fold change (FC) for two compounds.

Experiment [1] relates to Splenocyte. Nature of the experiment: Immunomodulatory activity in C57BL/6 mouse splenocytes bearing TLR7 receptor assessed as IL12 release at 100 ug/ml after 24 hrs by ELISA. Format: functional, cell-based. The procedure, abridged:
(§1)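 C57BL/6 splenocytes in RPMI 1640 with 10% FBS, penicillin/streptomycin, 2 mM L-glutamine, plated at 5 × 10^6 cells/mL; compounds in PBS added, 37 °C for 24 h. Supernatant IL-12 and IL-6 by ELISA; representative of three independent experiments.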
(In general: In an ELISA, binding on a coated surface is turned into a signal by an enzyme label.)

Experiment [2] concerns Splenocyte. Nature of the experiment: Immunomodulatory activity in C57BL/6 mouse splenocytes bearing TLR7 receptor assessed as IL6 release at 100 ug/ml after 24 hrs by ELISA. Format: functional, cell-based. The gist of the method: as §1
The test system of experiment [3] is PBMC. The experiment in a line: Immunomodulatory activity in human PBMC assessed as induction of TNFalpha at 100 ug/ml after 24 hrs. The experiment is classed as functional, cell-based. The gist of the method:
(§2)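 Human PBMCs plated at 5 × 10^6 cells/mL; compounds dissolved in PBS added at various concentrations, 37 °C for 24 h. Supernatant cytokines/chemokines quantified with human Luminex multiplex kit.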

The test system of experiment [4] is PBMC. The experiment in a line: Immunomodulatory activity in human PBMC assessed as induction of IL12 at 100 ug/ml after 24 hrs. The experiment is classed as functional, cell-based. The procedure, abridged: as §2
Experiment [5] deals with T1, Toll-like receptor 9 (Mus musculus) (UniProt Q9EQU3).
T1 sequence (whole entry): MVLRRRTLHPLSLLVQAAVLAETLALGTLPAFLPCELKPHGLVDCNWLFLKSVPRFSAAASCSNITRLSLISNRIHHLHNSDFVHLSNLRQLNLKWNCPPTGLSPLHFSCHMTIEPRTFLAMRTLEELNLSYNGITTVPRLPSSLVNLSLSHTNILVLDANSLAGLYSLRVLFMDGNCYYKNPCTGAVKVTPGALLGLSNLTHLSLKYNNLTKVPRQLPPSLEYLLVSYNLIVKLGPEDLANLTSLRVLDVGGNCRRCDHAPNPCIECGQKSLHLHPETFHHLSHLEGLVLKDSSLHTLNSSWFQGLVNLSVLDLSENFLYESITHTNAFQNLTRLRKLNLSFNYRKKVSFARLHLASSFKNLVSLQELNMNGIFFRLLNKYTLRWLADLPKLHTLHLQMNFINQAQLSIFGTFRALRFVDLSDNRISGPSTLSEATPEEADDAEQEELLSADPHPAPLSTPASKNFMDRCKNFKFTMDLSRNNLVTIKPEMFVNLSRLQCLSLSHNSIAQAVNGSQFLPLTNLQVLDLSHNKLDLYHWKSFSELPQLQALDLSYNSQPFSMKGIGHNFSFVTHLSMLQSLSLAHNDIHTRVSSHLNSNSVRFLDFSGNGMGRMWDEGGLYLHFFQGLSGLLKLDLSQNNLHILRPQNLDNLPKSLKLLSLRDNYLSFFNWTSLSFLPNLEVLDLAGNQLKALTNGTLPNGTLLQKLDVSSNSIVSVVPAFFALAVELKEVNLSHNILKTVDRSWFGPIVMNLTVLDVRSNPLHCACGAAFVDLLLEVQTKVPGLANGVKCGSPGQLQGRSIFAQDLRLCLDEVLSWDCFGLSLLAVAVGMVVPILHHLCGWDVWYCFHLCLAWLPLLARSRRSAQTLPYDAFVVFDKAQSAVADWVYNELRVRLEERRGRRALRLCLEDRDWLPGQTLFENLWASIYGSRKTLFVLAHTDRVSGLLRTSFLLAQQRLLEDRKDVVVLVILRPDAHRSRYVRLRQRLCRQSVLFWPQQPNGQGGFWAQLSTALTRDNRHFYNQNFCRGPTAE
The experiment in a line: Activation of mouse TLR9 expressed in HEK293 assessed as induction of NF-kappaB activity reporter gene assay. Format: cell-based. (Reporter assays use an easily measured gene product as a stand-in for the process of interest.)

Experiment [6] deals with PBMC. The experiment in a line: Immunomodulatory activity in human PBMC assessed as induction of IFN-alpha at 100 ug/ml after 24 hrs.
The target in experiment [7] is T2, Toll-like receptor 8 (Homo sapiens) (UniProt Q9NR97).
T2 sequence (whole entry): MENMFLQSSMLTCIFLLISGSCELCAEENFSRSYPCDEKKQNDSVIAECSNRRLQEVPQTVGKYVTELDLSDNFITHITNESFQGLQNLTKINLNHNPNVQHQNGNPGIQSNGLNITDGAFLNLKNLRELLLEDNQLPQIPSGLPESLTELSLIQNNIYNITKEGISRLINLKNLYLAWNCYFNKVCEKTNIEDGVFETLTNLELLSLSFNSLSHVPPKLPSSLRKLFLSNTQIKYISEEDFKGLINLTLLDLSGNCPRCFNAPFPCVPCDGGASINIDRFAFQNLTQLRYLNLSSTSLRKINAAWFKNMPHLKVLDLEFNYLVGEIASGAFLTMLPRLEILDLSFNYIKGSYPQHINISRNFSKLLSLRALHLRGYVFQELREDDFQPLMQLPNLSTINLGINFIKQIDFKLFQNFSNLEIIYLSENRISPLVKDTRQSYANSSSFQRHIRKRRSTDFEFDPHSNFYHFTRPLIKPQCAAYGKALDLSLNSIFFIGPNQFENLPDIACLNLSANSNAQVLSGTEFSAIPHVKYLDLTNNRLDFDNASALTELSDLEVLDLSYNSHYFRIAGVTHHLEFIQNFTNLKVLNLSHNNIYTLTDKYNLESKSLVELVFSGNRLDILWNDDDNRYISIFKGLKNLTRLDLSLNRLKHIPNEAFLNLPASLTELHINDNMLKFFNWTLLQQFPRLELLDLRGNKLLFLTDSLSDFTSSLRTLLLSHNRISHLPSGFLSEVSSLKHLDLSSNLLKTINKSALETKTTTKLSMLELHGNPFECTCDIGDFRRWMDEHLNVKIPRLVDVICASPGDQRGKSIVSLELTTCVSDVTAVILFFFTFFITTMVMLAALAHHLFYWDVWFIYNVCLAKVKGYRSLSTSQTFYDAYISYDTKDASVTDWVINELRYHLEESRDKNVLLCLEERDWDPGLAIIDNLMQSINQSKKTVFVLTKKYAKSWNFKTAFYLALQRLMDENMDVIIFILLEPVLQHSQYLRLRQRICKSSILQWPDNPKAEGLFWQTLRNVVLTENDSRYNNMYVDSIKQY
The experiment in a line: Activation of human TLR8 expressed in HEK293XL assessed as fold induction of NF-kappaB activity at 50 ug/ml after 18 hrs by reporter gene assay relative to control. The procedure, abridged: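 HEK293 cells stably expressing human TLR7 or TLR8, transiently transfected with SEAP reporter plasmid; medium replaced, SIMRA compounds added, 18 h incubation. Supernatant SEAP measured by QuantiBlue; expressed as fold increase in NF-κB activity over PBS control. Tabulated data at 50 μg/mL, representative of three independent experiments.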

For the compound `Nc1ccn([C@@H]2O[C@H](COP(=O)(S)O[C@H]3[C@@H](O)[C@H](n4cnc5c(N)ncnc54)O[C@@H]3COP(=O)(S)O[C@H]3[C@@H](O)[C@H](n4ccc5c(=O)[nH]c(N)nc54)O[C@@H]3COP(=O)(S)O[C@H]3[C@@H](O)[C@H](n4ccc(=O)[nH]c4=O)O[C@@H]3COP(=O)(S)O[C@H]3[C@@H](O)[C@H](n4ccc5c(=O)[nH]c(N)nc54)O[C@@H]3COP(=O)(S)O[C@H]3[C@@H](O)[C@H](n4cnc5c(N)ncnc54)O[C@@H]3COP(=O)(S)O[C@H]3[C@@H](O)[C@H](n4cnc5c(N)ncnc54)O[C@@H]3CO)[C@@H](OP(=O)(S)OC[C@H]3O[C@@H](n4ccc5c(=O)[nH]c(N)nc54)[C@H](O)[C@@H]3OP(=O)(S)OC[C@H]3O[C@@H](n4cnc5c(N)ncnc54)[C@H](O)[C@@H]3OP(=O)(S)OC[C@H]3O[C@@H](n4ccc(=O)[nH]c4=O)[C@H](O)[C@@H]3OP(=O)(S)OC[C@H]3O[C@@H](n4ccc(=O)[nH]c4=O)[C@H](O)[C@@H]3OP(=O)(S)OCC(O)COP(=O)(S)O[C@H]3[C@@H](O)[C@H](n4ccc(=O)[nH]c4=O)O[C@@H]3COP(=O)(S)O[C@H]3[C@@H](O)[C@H](n4ccc(=O)[nH]c4=O)O[C@@H]3COP(=O)(S)O[C@H]3[C@@H](O)[C@H](n4cnc5c(N)ncnc54)O[C@@H]3COP(=O)(S)O[C@H]3[C@@H](O)[C@H](n4ccc5c(=O)[nH]c(N)nc54)O[C@@H]3COP(=O)(S)O[C@H]3[C@@H](O)[C@H](n4ccc(N)nc4=O)O[C@@H]3COP(=O)(S)O[C@H]3[C@@H](O)[C@H](n4cnc5c(N)ncnc54)O[C@@H]3COP(=O)(S)O[C@H]3[C@@H](O)[C@H](n4ccc5c(=O)[nH]c(N)nc54)O[C@@H]3COP(=O)(S)O[C@H]3[C@@H](O)[C@H](n4ccc(=O)[nH]c4=O)O[C@@H]3COP(=O)(S)O[C@H]3[C@@H](O)[C@H](n4ccc5c(=O)[nH]c(N)nc54)O[C@@H]3COP(=O)(S)O[C@H]3[C@@H](O)[C@H](n4cnc5c(N)ncnc54)O[C@@H]3COP(=O)(S)O[C@H]3[C@@H](O)[C@H](n4cnc5c(N)ncnc54)O[C@@H]3CO)[C@H]2O)c(=O)n1` (some centres undefined), the outcome in the experiment on Splenocyte [1] and in the experiment on Splenocyte [2] was Active. In addition, the values for the Activity in the experiment with PBMC [3] and with PBMC [4] were 15.7 pg/mL and 400 pg/mL, respectively. Further, the result in experiment [5] was inactive. Further, the IFN-alpha in the experiment with PBMC [6] came to 254 pg/mL. Moreover, the fold change (FC) in experiment [7] stood at 0.8.

`Nc1ccn([C@@H]2O[C@H](COP(=O)(S)O[C@H]3[C@@H](O)[C@H](n4cnc5c(N)ncnc54)O[C@@H]3COP(=O)(S)O[C@H]3[C@@H](O)[C@H](n4cnc5c(N)ncnc54)O[C@@H]3CO)[C@@H](OP(=O)(S)OC[C@H]3O[C@@H](n4ccc(=O)[nH]c4=O)[C@H](O)[C@@H]3OP(=O)(S)OC[C@H]3O[C@@H](n4ccc5c(=O)[nH]c(N)nc54)[C@H](O)[C@@H]3OP(=O)(S)OC[C@H]3O[C@@H](n4cnc5c(N)ncnc54)[C@H](O)[C@@H]3OP(=O)(S)OC[C@H]3O[C@@H](n4ccc(N)nc4=O)[C@H](O)[C@@H]3OP(=O)(S)OC[C@H]3O[C@@H](n4ccc5c(=O)[nH]c(N)nc54)[C@H](O)[C@@H]3OP(=O)(S)OC[C@H]3O[C@@H](n4ccc(N)nc4=O)[C@H](O)[C@@H]3OP(=O)(S)OC[C@H]3O[C@@H](n4ccc(=O)[nH]c4=O)[C@H](O)[C@@H]3OP(=O)(S)OC[C@H]3O[C@@H](n4ccc5c(=O)[nH]c(N)nc54)[C@H](O)[C@@H]3OP(=O)(S)OCC(O)COP(=O)(S)O[C@H]3[C@@H](O)[C@H](n4ccc5c(=O)[nH]c(N)nc54)O[C@@H]3COP(=O)(S)O[C@H]3[C@@H](O)[C@H](n4ccc(=O)[nH]c4=O)O[C@@H]3COP(=O)(S)O[C@H]3[C@@H](O)[C@H](n4ccc(N)nc4=O)O[C@@H]3COP(=O)(S)O[C@H]3[C@@H](O)[C@H](n4ccc5c(=O)[nH]c(N)nc54)O[C@@H]3COP(=O)(S)O[C@H]3[C@@H](O)[C@H](n4ccc(N)nc4=O)O[C@@H]3COP(=O)(S)O[C@H]3[C@@H](O)[C@H](n4cnc5c(N)ncnc54)O[C@@H]3COP(=O)(S)O[C@H]3[C@@H](O)[C@H](n4ccc5c(=O)[nH]c(N)nc54)O[C@@H]3COP(=O)(S)O[C@H]3[C@@H](O)[C@H](n4ccc(=O)[nH]c4=O)O[C@@H]3COP(=O)(S)O[C@H]3[C@@H](O)[C@H](n4ccc(N)nc4=O)O[C@@H]3COP(=O)(S)O[C@H]3[C@@H](O)[C@H](n4cnc5c(N)ncnc54)O[C@@H]3COP(=O)(S)O[C@H]3[C@@H](O)[C@H](n4cnc5c(N)ncnc54)O[C@@H]3CO)[C@H]2O)c(=O)n1` (some centres undefined): the outcome in the experiment on Splenocyte [1] and in the experiment on Splenocyte [2] was Active. Further, the Activity worked out at 0 pg/mL in the experiment on PBMC [3] and 154 pg/mL with PBMC [4]. In experiment [5], the outcome was inactive. In addition, the IFN-alpha in the experiment on PBMC [6] stood at 0 pg/mL. In addition, the fold change (FC) in experiment [7] was 0.4.
